# ChEMBL document CHEMBL3232813, “The identification, analysis and structure-based development of novel inhibitors of 6-hydroxymethyl-7,8-dihydropterin pyrophosphokinase” (Bioorg Med Chem, 2014)
# Activity calls are given as the source filed them. The calls are words filed in the database; no cut-off is given here.
# Columns and labels:
# [1] = biological target: T1, 2-amino-4-hydroxy-6-hydroxymethyldihydropteridine pyrophosphokinase (Escherichia coli (strain K12)) (UniProt P26281); test: Inhibition of GST-tagged Escherichia coli HPPK expressed in Escherichia coli using 6-hydroxymethyl-7,8-dihydropterin hydrochloride as substrate at 250 uM after 20 mins by luminescence assay
# T1 sequence (whole entry): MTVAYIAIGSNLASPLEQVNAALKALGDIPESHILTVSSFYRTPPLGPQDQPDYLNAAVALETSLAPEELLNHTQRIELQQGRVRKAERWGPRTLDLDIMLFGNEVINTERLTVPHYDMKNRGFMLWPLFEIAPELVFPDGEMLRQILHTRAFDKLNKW
# Procedure, shortened: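 GST tag cleaved from E. coli HPPK; 5 ng enzyme used. Reaction contained 0.75 µM dihydropterin substrate, 0.75 µM ATP, 100 mM Tris-HCl pH 8.5, 10 mM MgCl2, 10 mM BME, 0.01% Tween 20, 0.01% BSA and 5% DMSO. Compound present at 250 µM. Ran 20 min at 23 °C. Unconsumed ATP read by Kinase-Glo luminescence and reported as % inhibition.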
# [2] = biological target: T1, 2-amino-4-hydroxy-6-hydroxymethyldihydropteridine pyrophosphokinase (Escherichia coli (strain K12)); test: Binding affinity to GST-tagged Escherichia coli HPPK expressed in Escherichia coli by ITC method
# [3] = biological target: T2, 2-amino-4-hydroxy-6-hydroxymethyldihydropteridine pyrophosphokinase (Escherichia coli (strain K12), UniProt P26281); test: Inhibition of GST-tagged Escherichia coli HPPK expressed in Escherichia coli using 6-hydroxymethyl-7,8-dihydropterin hydrochloride as substrate after 20 mins by luminescence assay
# T2 sequence (P26281 whole entry): T1 sequence (whole entry)
# Procedure, shortened: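 GST tag cleaved from E. coli HPPK; 5 ng enzyme used. Reaction contained 0.75 µM dihydropterin substrate, 0.75 µM ATP, 100 mM Tris-HCl pH 8.5, 10 mM MgCl2, 10 mM BME, 0.01% Tween 20, 0.01% BSA and 5% DMSO. Ran 20 min at 23 °C. Remaining ATP read by Kinase-Glo luminescence.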
# [4] = biological target: T1, 2-amino-4-hydroxy-6-hydroxymethyldihydropteridine pyrophosphokinase (Escherichia coli (strain K12)); test: Binding affinity to GST-tagged Escherichia coli HPPK expressed in Escherichia coli by SPR assay in absence of AMP-CPP
# Procedure, shortened: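 Thrombin-cleaved EcHPPK (GST removed), minimally biotinylated and captured (~3000–3700 RU) on a neutravidin chip. SPR at 20 °C, no AMPCPP, in 20 mM Tris pH 8.5, 100 mM NaCl, 10 mM MgCl2, 1 mM TCEP, 0.005% Tween20, 10% glycerol, 5% DMSO. Compounds run as 3-fold dilution series. Data double-referenced, solvent-corrected, fitted to a 1:1 model for K_D.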
# [5] = biological target: T2, 2-amino-4-hydroxy-6-hydroxymethyldihydropteridine pyrophosphokinase; test: Binding affinity to GST-tagged Escherichia coli HPPK expressed in Escherichia coli by SPR assay based alternative equilibrium affinity method in presence of AMP-CPP
# Procedure, shortened: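 E. coli HPPK expressed as a GST fusion, with the tag removed by thrombin. Minimally biotinylated and captured on a neutravidin chip. SPR run at 20 °C in 20 mM Tris pH 8.5, 100 mM NaCl, 10 mM MgCl2, 1 mM TCEP, 10% glycerol, 5% DMSO, with 2 µM AMPCPP. Compounds injected as a 3-fold series from 100 µM at 80 µL/min. Data double-referenced and fitted to a 1:1 model.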
Activity [2],Compound,inhibition [1] [%],IC50 [3] [µM],Activity [4],Kd [5] [µM]
–,Nc1nc(O)c2nc(SCC(=O)N3CCOCC3)[nH]c2n1,6,–,–,–
Active,NC1N=C(O)c2nc(CO)cnc2N1 (centres undefined),–,–,–,–
–,Cc1ccc(C(=O)C(C)Sc2nc3nc(N)[nH]c(=O)c3[nH]2)cc1 (centres undefined),13,–,–,–
–,Nc1nc2nc(SCC(=O)c3ccccc3)[nH]c2c(=O)[nH]1,75,139,inactive,9.7
–,Nc1nc(O)nc2nc[nH]c12 [ISOGUANINE],–,–,–,7.5
–,Cc1nc2c(=O)[nH]c(N)nc2[nH]1,–,–,–,18
–,Nc1nc2nc(SC(=O)c3ccc(F)cc3)[nH]c2c(=O)[nH]1,16,–,–,–
–,Nc1nc2nc(SCC(=O)c3ccc(F)cc3)[nH]c2c(=O)[nH]1,73,79,–,11.2
–,Nc1nc2[nH]cnc2c(=O)[nH]1,48,–,–,–
–,N#Cc1ccc(CSc2nc3nc(N)[nH]c(=O)c3[nH]2)cc1,53,254,inactive,29
–,Nc1nc2nc(SCC(=O)c3ccc(O)cc3)[nH]c2c(=O)[nH]1,77,82,–,5.8
–,Nc1nc2nc(SCCN3CCOCC3)[nH]c2c(=O)[nH]1,7,–,–,–
–,Cc1ccc(C(=O)CSc2nc3nc(N)[nH]c(=O)c3[nH]2)cc1,80,64,–,6.7
–,CC(Sc1nc2nc(N)[nH]c(=O)c2[nH]1)C(=O)c1ccccc1 (centres undefined),10,–,–,–
–,COc1ccc(C(=O)CSc2nc3nc(N)[nH]c(=O)c3[nH]2)cc1,74,44,–,14.5
–,N#Cc1ccc(C(=O)CSc2nc3nc(N)[nH]c(=O)c3[nH]2)cc1,68,88,–,39
–,Nc1nc2[nH]c(S)nc2c(=O)[nH]1,18,–,–,> 100
–,Cc1ccccc1C(=O)CSc1nc2nc(N)[nH]c(=O)c2[nH]1,48,243,–,18.9
–,Nc1nc2[nH]cnc2c(=S)[nH]1,51,–,–,–
–,Nc1nc2nc(SCC(=O)c3ccc(OCCN4CCOCC4)cc3)[nH]c2c(=O)[nH]1,5,–,–,–
–,Nc1nc2nc[nH]c2c(=O)[nH]1 [GUANINE],–,–,–,38
–,COc1ccccc1C(=O)CSc1nc2nc(N)[nH]c(=O)c2[nH]1,12,–,–,–
–,Cc1cccc(C(=O)CSc2nc3nc(N)[nH]c(=O)c3[nH]2)c1,77,51,–,5.9
